Measurements: ChEMBL document CHEMBL4043246, “Discovery of novel [1,2,4]triazolo[4,3-a]quinoxaline aminophenyl derivatives as BET inhibitors for cancer treatment” (Bioorg Med Chem Lett, 2017)

Legend:
[1] = target: T1, Bromodomain-containing protein 4 (Homo sapiens, UniProt O60885); experiment: Inhibition of human partial length BRD4 BD2 (K333 to E460 residues) expressed in bacterial expression system assessed as residual activity at 500 nM relative to control by BROMOscan assay
[2] = target: ATPase family AAA domain-containing protein 2 (Homo sapiens) (UniProt Q6PL18); experiment: Inhibition of human partial length ATAD2A (Q981 to R1108 residues) expressed in bacterial expression system assessed as residual activity at 500 nM relative to control by BROMOscan assay
[3] = Cell cycle arrest in human TY82 cells assessed as accumulation at G2/M phase at 3 uM after 24 hrs by DAPI staining based assay (reference value: 9%); assay type: functional
[4] = Cell cycle arrest in human TY82 cells assessed as accumulation at G2/M phase at 1 uM after 24 hrs by DAPI staining based assay (reference value: 9%); assay type: functional
[5] = target: Protein polybromo-1 (Homo sapiens) (UniProt Q86U86); experiment: Inhibition of human partial length PBRM1 BD2 (S178 to E291 residues) expressed in bacterial expression system assessed as residual activity at 500 nM relative to control by BROMOscan assay
[6] = Cell cycle arrest in human TY82 cells assessed as accumulation at S phase at 3 uM after 24 hrs by DAPI staining based assay (reference value: 11%); assay type: functional
[7] = tested on: Rattus norvegicus; experiment: AUCinfinity in rat at 20 mg/kg, po; assay type: ADME, organism-based; design: dose 20 mg/kg, time infinity, route oral; conditions: in vivo
Procedure, shortened: (§1)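 Rat pharmacokinetics with single dosing, either intravenous at 2 mg/kg or oral at 5 or 20 mg/kg. AUC is reported both to the last time point (AUCt) and extrapolated to infinity, in ug.hr/mL.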

[8] = target: Nucleosome-remodeling factor subunit BPTF (Homo sapiens) (UniProt Q12830); experiment: Inhibition of human partial length FALZ (S2791 to H2911 residues) expressed in bacterial expression system assessed as residual activity at 500 nM relative to control by BROMOscan assay
[9] = target: Histone acetyltransferase KAT2B (Homo sapiens) (UniProt Q92831); experiment: Inhibition of human partial length PCAF (G715 to D831 residues) expressed in bacterial expression system assessed as residual activity at 500 nM relative to control by BROMOscan assay
Sequence of Histone acetyltransferase KAT2B (Homo sapiens) (Q92831 whole entry, looked up, the tested form may be a part): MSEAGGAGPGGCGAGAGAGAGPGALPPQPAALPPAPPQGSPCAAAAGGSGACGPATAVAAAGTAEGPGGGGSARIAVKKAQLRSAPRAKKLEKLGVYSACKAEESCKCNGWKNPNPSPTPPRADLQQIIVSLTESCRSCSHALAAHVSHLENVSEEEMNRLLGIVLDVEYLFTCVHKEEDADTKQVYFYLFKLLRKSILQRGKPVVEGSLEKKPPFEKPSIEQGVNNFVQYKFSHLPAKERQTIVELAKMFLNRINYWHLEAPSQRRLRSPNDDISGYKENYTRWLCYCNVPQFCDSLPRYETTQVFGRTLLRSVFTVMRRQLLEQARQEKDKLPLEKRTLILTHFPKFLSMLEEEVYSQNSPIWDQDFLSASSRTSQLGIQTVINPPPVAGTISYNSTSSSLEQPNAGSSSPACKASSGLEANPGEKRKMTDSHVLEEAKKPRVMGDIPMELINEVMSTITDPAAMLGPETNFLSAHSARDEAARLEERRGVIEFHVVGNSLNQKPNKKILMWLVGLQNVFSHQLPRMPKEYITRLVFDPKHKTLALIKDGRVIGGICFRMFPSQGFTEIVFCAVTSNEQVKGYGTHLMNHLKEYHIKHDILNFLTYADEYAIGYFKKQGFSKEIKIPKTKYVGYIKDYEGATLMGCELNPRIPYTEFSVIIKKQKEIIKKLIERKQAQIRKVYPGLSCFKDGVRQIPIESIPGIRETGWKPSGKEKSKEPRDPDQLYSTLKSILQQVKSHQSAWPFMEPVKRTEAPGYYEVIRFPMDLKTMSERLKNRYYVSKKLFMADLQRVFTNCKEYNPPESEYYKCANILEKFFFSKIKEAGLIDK

[10] = target: CREB-binding protein (Homo sapiens) (UniProt Q92793); experiment: Inhibition of human partial length CREBBP (R1081 to G1197 residues) expressed in bacterial expression system assessed as residual activity at 500 nM relative to control by BROMOscan assay
[11] = target: Transcription initiation factor TFIID subunit 1 (Homo sapiens) (UniProt P21675); experiment: Inhibition of human partial length TAF1 BD2 (D1521 to D1656 residues) expressed in bacterial expression system assessed as residual activity at 500 nM relative to control by BROMOscan assay
[12] = target: Bromodomain testis-specific protein (Homo sapiens) (UniProt Q58F21); experiment: Inhibition of human partial length BRDT BD2 (K250 to E382 residues) expressed in bacterial expression system assessed as residual activity at 500 nM relative to control by BROMOscan assay
[13] = target: Bromodomain-containing protein 3 (Homo sapiens) (UniProt Q15059); experiment: Inhibition of human partial length BRD3 BD1 (P24 to E144 residues) expressed in bacterial expression system assessed as residual activity at 500 nM relative to control by BROMOscan assay
[14] = target: Histone acetyltransferase p300 (Homo sapiens) (UniProt Q09472); experiment: Inhibition of human partial length EP300 (A1040 to G1161 residues) expressed in bacterial expression system assessed as residual activity at 500 nM relative to control by BROMOscan assay
[15] = target: T1, Bromodomain-containing protein 4; experiment: Binding affinity to BRD4 BD2 (unknown origin)
[16] = AUCt in rat at 20 mg/kg, po; assay type: ADME, organism-based; conditions: in vivo; procedure, shortened: as §1
[17] = tested on: Rattus norvegicus; experiment: Tmax in rat at 20 mg/kg, po; assay type: ADME, organism-based; conditions: in vivo
Procedure, shortened: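 Rat pharmacokinetics after a single intravenous dose of 2 mg/kg or oral doses of 5 mg/kg and 20 mg/kg. Reported parameters are Tmax, Cmax, T1/2, AUCt, AUC∞, CL, Vss and F(%). CL, Vss and F come from the intravenous/oral 2 and 5 mg/kg arms.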

[18] = target: E3 ubiquitin-protein ligase TRIM33 (Homo sapiens) (UniProt Q9UPN9); experiment: Inhibition of human partial length TRIM33-phd-bromo (D882 to A1087 residues) expressed in bacterial expression system assessed as residual activity at 500 nM relative to control by BROMOscan assay
Sequence of E3 ubiquitin-protein ligase TRIM33 (Homo sapiens) (Q9UPN9 whole entry, the tested form may be a part): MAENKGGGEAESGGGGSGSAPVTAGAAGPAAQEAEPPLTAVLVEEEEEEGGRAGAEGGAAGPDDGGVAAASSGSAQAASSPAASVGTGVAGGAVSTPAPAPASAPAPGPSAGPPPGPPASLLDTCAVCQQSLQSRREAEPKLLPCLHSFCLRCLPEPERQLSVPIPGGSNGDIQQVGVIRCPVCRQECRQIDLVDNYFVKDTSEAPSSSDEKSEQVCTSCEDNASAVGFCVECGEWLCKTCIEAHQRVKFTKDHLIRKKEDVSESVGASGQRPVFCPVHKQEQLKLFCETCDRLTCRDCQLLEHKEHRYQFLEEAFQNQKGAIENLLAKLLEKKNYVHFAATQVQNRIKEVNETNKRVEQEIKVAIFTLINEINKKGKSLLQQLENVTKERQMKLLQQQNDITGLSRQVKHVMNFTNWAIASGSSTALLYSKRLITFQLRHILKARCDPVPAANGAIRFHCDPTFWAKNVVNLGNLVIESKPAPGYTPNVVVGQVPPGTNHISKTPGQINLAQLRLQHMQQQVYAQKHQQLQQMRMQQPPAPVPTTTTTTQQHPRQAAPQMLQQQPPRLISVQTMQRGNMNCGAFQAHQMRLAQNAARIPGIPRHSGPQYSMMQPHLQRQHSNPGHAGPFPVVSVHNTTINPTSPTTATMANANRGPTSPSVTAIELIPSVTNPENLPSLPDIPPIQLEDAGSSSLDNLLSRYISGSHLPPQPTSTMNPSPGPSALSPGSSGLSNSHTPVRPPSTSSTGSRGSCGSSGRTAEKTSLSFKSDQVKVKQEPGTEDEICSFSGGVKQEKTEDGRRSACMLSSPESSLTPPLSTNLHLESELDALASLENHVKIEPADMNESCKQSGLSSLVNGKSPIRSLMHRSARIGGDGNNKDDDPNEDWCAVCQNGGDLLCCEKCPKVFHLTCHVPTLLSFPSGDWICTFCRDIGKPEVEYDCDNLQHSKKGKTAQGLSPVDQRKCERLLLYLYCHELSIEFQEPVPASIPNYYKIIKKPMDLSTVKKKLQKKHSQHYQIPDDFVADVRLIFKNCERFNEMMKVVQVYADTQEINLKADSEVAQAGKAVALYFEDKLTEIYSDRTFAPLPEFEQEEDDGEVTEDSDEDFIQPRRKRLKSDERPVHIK

[19] = target: Transcription intermediary factor 1-alpha (Homo sapiens) (UniProt O15164); experiment: Inhibition of human partial length TRIM24-phd-bromo (P790 to P977 residues) expressed in bacterial expression system assessed as residual activity at 500 nM relative to control by BROMOscan assay
Sequence of Transcription intermediary factor 1-alpha (Homo sapiens) (O15164 whole entry, the tested form may be a part): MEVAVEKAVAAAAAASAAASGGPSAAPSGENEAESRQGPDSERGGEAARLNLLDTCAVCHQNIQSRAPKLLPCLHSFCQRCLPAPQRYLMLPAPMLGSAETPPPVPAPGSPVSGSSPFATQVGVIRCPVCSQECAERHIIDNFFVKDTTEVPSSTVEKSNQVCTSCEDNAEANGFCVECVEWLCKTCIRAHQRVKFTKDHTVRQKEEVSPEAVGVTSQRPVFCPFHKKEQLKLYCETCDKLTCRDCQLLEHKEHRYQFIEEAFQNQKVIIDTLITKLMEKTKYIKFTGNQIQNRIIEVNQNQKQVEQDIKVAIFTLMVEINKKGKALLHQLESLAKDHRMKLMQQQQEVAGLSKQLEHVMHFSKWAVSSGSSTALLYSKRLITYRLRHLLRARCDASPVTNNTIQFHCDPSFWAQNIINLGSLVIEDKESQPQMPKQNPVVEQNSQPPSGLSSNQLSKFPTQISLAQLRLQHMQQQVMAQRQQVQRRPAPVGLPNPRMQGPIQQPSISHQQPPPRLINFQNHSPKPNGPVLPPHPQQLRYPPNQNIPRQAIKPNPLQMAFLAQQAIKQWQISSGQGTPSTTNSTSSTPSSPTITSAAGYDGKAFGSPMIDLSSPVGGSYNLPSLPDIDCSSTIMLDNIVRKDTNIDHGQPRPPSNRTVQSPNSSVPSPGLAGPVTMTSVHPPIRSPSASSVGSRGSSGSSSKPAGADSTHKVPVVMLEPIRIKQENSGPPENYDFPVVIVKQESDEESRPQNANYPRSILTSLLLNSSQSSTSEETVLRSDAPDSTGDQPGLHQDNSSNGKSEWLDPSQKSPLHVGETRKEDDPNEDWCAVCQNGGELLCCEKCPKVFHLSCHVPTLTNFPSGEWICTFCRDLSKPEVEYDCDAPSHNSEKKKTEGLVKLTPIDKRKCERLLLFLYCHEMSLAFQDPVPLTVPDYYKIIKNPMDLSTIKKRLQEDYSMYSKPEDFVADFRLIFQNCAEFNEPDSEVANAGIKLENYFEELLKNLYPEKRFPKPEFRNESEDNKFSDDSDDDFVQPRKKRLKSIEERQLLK

[20] = target: Bromodomain and WD repeat-containing protein 1 (Homo sapiens) (UniProt Q9NSI6); experiment: Inhibition of human partial length WDR9 BD2 (A1310 to E1430 residues) expressed in bacterial expression system assessed as residual activity at 500 nM relative to control by BROMOscan assay
[21] = Cell cycle arrest in human TY82 cells assessed as accumulation at sub-G1 phase at 3 uM after 24 hrs by DAPI staining based assay (reference value: 6%); assay type: functional
[22] = target: T1, Bromodomain-containing protein 4; experiment: Inhibition of BRD4 BD1-BD2 (unknown origin) using tetraacetylated histone peptide as substrate after 2 hrs by alphascreen assay
[23] = target: Bromodomain-containing protein 2 (Homo sapiens) (UniProt P25440); experiment: Inhibition of human partial length BRD2 BD1 (K71 to N194 residues) expressed in bacterial expression system assessed as residual activity at 500 nM relative to control by BROMOscan assay
Sequence of Bromodomain-containing protein 2 (Homo sapiens) (P25440 whole entry, looked up, the tested form may be a part): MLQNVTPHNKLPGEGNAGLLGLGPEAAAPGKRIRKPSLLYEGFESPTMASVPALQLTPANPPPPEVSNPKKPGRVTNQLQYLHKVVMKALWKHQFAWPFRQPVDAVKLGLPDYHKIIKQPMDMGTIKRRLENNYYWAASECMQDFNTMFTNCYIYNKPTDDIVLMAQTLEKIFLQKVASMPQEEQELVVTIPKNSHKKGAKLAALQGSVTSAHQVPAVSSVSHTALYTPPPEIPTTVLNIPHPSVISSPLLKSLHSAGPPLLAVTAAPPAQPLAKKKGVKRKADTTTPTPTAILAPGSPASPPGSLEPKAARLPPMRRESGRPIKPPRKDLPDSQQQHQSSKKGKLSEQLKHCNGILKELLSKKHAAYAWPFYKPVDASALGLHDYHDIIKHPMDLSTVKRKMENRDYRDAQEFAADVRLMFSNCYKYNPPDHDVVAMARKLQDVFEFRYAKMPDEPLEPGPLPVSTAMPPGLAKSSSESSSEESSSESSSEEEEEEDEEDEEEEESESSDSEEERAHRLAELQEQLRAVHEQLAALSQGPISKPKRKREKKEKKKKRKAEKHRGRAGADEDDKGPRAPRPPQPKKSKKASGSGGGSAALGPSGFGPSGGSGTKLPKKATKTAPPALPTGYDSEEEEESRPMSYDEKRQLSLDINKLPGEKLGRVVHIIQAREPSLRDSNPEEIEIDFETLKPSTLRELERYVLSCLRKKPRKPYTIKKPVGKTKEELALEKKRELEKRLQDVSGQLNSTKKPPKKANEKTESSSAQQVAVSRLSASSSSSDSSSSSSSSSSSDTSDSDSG

[24] = target: Peregrin (Homo sapiens) (UniProt P55201); experiment: Inhibition of human partial length BRPF1 (E627 to G740 residues) expressed in bacterial expression system assessed as residual activity at 500 nM relative to control by BROMOscan assay
Sequence of Peregrin (Homo sapiens) (P55201 whole entry, the tested form may be a part): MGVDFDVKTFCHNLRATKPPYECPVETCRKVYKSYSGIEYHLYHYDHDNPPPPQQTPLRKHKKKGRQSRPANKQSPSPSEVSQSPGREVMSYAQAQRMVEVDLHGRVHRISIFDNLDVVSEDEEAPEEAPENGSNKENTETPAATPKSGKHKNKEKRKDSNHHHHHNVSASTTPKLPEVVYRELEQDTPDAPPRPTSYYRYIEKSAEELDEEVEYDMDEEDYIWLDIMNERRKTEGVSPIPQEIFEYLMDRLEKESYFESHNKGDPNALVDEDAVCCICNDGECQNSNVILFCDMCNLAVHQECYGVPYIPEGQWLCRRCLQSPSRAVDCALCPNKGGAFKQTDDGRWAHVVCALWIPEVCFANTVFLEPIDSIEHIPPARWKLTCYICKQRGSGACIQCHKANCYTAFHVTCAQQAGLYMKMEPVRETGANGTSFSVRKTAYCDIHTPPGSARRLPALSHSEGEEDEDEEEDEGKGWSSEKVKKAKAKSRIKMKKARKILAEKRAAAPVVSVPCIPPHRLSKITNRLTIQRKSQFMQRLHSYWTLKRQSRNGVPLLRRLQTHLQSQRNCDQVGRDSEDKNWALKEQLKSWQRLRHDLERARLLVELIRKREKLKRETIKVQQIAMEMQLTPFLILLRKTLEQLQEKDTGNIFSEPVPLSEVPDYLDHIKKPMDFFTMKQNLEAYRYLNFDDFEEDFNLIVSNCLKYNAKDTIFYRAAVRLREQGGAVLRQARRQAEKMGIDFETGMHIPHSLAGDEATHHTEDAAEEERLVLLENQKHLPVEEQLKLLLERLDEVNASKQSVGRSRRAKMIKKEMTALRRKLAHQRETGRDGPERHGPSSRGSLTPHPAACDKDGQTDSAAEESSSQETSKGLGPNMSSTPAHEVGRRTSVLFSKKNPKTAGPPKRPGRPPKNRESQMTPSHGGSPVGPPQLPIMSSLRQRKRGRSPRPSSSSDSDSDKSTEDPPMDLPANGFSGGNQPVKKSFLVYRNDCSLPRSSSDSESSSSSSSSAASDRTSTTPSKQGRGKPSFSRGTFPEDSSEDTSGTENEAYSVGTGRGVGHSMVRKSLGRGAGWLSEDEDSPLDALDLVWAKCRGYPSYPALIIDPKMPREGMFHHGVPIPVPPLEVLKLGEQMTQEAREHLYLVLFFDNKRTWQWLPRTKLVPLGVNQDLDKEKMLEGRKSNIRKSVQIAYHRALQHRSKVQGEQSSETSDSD

[25] = Stability in mouse liver microsomes assessed as parent compound remaining after 30 mins; assay type: ADME, microsome; conditions: read-out: Stability
Procedure, shortened: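 Incubated in vitro with mouse, rat or human liver microsomes for 30 minutes. Result expressed as percent of parent compound remaining.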

[26] = Cell cycle arrest in human TY82 cells assessed as accumulation at G1 phase at 1 uM after 24 hrs by DAPI staining based assay (reference value: 73%); assay type: functional
[27] = Cell cycle arrest in human TY82 cells assessed as accumulation at G2/M phase at 10 uM after 24 hrs by DAPI staining based assay (reference value: 9%); assay type: functional
[28] = Cell cycle arrest in human TY82 cells assessed as accumulation at S phase at 1 uM after 24 hrs by DAPI staining based assay (reference value: 11%); assay type: functional
[29] = tested on: THP-1; experiment: Antiproliferative activity against human THP1 cells; assay type: functional, cell-based

Activity [1]: 16% | Activity [2]: 100% | Activity [5]: 87% | AUC [7]: 25300 ng·h/mL | Activity [8]: 90% | Activity [9]: 91% | Activity [10]: 87% | Activity [11]: 36% | Activity [12]: 14% | Activity [13]: 11% | Activity [14]: 89% | Kd [15]: 9 nM | AUC(0-t) [16]: 20600 ng·h/mL | Tmax [17]: 1.3 h | Activity [18]: 100% | Activity [19]: 100% | Activity [20]: 100% | IC50 [22]: 68 nM | Activity [23]: 11% | Activity [24]: 37% | remaining at 0.5 h [25]: 0.024% | IC50 [29]: 1600 nM
SMILES: Cc1nnc2c(Nc3cccc(CNC(=O)C(C)C)c3)nc3ccccc3n12
Activity [3]: 4% | Activity [4]: 8% | Activity [6]: 2% | Activity [21]: 4% | Activity [26]: 81% | Activity [27]: 4% | Activity [28]: 6%
